Data: ChEMBL document CHEMBL3286371, “wALADin benzimidazoles differentially modulate the function of porphobilinogen synthase orthologs” (J Med Chem, 2014)
pIC50: −log10 of the molar value. Calls of active or inactive are those of the source. The rule behind the calls is not given here.

Legend:
[1] = molecular target: T1, Delta-aminolevulinic acid dehydratase (Escherichia coli (strain K12)) (UniProt P0ACB2); test: Inhibition of Escherichia coli recombinant PBGS using 5-ALA as substrate at […]
T1 sequence (whole entry): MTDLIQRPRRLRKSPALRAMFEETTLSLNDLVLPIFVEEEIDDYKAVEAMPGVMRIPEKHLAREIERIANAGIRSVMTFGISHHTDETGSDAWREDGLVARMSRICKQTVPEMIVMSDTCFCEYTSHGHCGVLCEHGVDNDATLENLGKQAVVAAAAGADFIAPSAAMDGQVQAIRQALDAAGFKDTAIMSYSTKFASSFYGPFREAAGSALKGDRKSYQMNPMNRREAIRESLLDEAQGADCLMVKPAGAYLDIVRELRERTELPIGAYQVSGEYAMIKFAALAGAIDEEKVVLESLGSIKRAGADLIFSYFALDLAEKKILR

[2] = molecular target: T1, Delta-aminolevulinic acid dehydratase (Escherichia coli (strain K12)); test: Stimulation of Escherichia coli recombinant PBGS using 5-ALA as substrate at […]
[3] = molecular target: T2, Delta-aminolevulinic acid dehydratase (Drosophila melanogaster, UniProt Q9VTV9); test: Inhibition of Drosophila melanogaster recombinant PBGS using 5-ALA as substrate
T2 sequence (Q9VTV9 whole entry): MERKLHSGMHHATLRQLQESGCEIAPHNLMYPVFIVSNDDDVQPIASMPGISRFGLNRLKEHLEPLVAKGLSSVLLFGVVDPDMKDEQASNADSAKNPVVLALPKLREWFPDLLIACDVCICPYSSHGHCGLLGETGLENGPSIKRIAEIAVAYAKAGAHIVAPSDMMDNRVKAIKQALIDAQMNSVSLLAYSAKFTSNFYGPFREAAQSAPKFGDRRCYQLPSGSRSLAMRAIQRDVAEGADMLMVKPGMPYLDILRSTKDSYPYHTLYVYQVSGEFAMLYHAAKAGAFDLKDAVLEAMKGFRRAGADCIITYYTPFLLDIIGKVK

[4] = test system: Toxoplasma gondii; test: Stimulation of Toxoplasma gondii recombinant PBGS using 5-ALA as substrate at […]
[5] = molecular target: T3, Delta-aminolevulinic acid dehydratase (Wolbachia sp. subsp. Brugia malayi (strain TRS), UniProt Q5GSR3); test: Inhibition of C-terminal His-tagged Wolbachia PBGS using 5-ALA as substrate
T3 sequence (Q5GSR3 whole entry): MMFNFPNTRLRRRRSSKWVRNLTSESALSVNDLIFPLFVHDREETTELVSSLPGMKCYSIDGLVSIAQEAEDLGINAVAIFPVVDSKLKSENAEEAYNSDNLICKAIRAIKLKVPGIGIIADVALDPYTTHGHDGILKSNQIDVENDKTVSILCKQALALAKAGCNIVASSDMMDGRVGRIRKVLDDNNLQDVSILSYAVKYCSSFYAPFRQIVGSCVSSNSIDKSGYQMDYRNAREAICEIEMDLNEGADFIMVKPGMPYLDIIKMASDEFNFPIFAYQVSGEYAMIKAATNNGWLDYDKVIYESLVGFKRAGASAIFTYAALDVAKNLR

[6] = molecular target: T4, Delta-aminolevulinic acid dehydratase (Homo sapiens, UniProt P13716); test: Inhibition of human PBGS using 5-ALA as substrate
T4 sequence (P13716 whole entry): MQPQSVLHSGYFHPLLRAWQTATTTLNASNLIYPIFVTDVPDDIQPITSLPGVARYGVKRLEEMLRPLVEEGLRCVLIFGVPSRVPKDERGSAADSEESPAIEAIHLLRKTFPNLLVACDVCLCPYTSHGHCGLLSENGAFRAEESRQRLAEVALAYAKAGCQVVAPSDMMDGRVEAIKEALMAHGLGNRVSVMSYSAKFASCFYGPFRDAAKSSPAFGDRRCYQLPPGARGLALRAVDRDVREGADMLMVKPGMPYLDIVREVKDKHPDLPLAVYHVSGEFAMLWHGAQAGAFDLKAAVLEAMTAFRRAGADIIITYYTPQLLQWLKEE

[7] = molecular target: Delta-aminolevulinic acid dehydratase (Yersinia enterocolitica W22703) (UniProt F4MUJ9); test: Inhibition of Yersinia enterocolitica recombinant PBGS expressed in Escherichia coli using 5-ALA as substrate at […]
Sequence of Delta-aminolevulinic acid dehydratase (Yersinia enterocolitica W22703) (F4MUJ9 as listed by the source): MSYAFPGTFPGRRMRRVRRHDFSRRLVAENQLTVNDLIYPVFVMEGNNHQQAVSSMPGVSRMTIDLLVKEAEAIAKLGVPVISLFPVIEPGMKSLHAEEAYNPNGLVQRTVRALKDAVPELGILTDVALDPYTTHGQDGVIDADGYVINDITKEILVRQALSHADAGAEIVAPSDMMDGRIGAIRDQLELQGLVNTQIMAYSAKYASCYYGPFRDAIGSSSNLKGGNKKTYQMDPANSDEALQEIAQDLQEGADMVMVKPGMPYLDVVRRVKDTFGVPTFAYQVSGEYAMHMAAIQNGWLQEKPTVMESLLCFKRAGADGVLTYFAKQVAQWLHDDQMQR

[8] = molecular target: Delta-aminolevulinic acid dehydratase (Pseudomonas aeruginosa (strain ATCC 15692 / PAO1 / 1C / PRS 101 / LMG12228)) (UniProt Q59643); test: Inhibition of Pseudomonas aeruginosa PAO1 recombinant PBGS using 5-ALA as substrate at […]
Sequence of Delta-aminolevulinic acid dehydratase (Pseudomonas aeruginosa (strain ATCC 15692 / PAO1 / 1C / PRS 101 / LMG12228)) (Q59643 whole entry): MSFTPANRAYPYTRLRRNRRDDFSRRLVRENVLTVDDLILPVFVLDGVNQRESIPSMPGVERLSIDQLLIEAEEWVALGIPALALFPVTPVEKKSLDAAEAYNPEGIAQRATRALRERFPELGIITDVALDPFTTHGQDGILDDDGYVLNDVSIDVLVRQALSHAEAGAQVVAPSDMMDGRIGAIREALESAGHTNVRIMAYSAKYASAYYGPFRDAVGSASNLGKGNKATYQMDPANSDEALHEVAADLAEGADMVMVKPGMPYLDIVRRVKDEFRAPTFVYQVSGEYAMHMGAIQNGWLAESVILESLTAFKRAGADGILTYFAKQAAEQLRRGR

[9] = molecular target: Delta-aminolevulinic acid dehydratase (Yersinia enterocolitica W22703) (UniProt F4MUJ9); test: Stimulation of Yersinia enterocolitica recombinant PBGS expressed in Escherichia coli using 5-ALA as substrate at […]
[10] = test system: Toxoplasma gondii; test: Inhibition of Toxoplasma gondii recombinant PBGS using 5-ALA as substrate at […]
[11] = molecular target: Delta-aminolevulinic acid dehydratase (Pseudomonas aeruginosa (strain ATCC 15692 / PAO1 / 1C / PRS 101 / LMG12228)) (UniProt Q59643); test: Stimulation of Pseudomonas aeruginosa PAO1 recombinant PBGS using 5-ALA as substrate at […]
[12] = molecular target: T5, Delta-aminolevulinic acid dehydratase, chloroplastic (Pisum sativum, UniProt P30124); test: Inhibition of Pisum sativum PBGS using 5-ALA as substrate; design: species or system Lathyrus oleraceus
T5 sequence (P30124 whole entry): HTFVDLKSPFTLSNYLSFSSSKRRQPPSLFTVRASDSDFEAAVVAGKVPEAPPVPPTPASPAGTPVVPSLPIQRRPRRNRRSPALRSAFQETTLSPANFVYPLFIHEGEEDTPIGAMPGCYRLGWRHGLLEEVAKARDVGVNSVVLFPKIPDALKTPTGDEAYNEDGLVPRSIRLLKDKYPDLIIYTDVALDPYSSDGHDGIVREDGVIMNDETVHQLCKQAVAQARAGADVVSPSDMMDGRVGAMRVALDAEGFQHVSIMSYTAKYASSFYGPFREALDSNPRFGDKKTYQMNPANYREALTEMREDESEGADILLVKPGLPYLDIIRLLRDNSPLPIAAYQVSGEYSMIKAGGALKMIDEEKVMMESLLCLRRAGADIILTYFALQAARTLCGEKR
Summary of the method: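 Pea (P. sativum) PBGS at 300 nM subunit in 100 mM BTP-HCl pH 8.5 with 1 mM MgCl2, 5 mM DTT and 0.2 mM 5-ALA, 15 min at 36 °C. Porphobilinogen detected with Ehrlich's reagent. Activity normalized to 6.7% DMSO control as 100%. IC50 from variable-slope normalized-response fit.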

SMILES	inhibition [1]	Smax [2] [%]	pIC50 [3]	Smax [4] [%]	pIC50 [5]	pIC50 [6]	inhibition [7]	inhibition [8]	Smax [9] [%]	inhibition [10]	Smax [11] [%]	pIC50 [12]
O=C(O)c1ccc2c(c1)ncn2Cc1ccc(C(F)(F)F)cc1	inactive	100	3.21	100	4.06	3.76	inactive	inactive	100	inactive	100	4.37
O=C(O)c1ccc2[nH]c(CCNC(=O)c3cccs3)nc2c1	inactive	100	3.35	100	3.30	–	inactive	inactive	100	inactive	100	3.94
O=C(O)c1ccc2nc(CCNC(=O)c3cccs3)n(Cc3cccc(C(F)(F)F)c3)c2c1	inactive	100	3.59	–	3.50	–	–	inactive	131	–	100	4.05
O=C(O)c1ccc2[nH]cnc2c1	inactive	100	< 3.00	100	3.30	3.29	inactive	inactive	100	inactive	100	< 3.30
Cn1cnc2cc(C(=O)O)ccc21	inactive	100	< 3.00	100	–	–	inactive	inactive	100	inactive	100	3.59
O=C(O)c1ccc2c(c1)ncn2Cc1ccccc1	inactive	100	2.99	100	3.71	3.67	inactive	inactive	100	inactive	100	3.74
COc1cccc(Cn2cnc3cc(C(=O)O)ccc32)c1	inactive	100	3.43	100	3.69	3.81	inactive	inactive	100	inactive	100	3.81
O=C(NCCc1nc2cccc(C(=O)O)c2n1Cc1cccc(C(F)(F)F)c1)c1cccs1	inactive	100	< 3.00	113	3.79	–	–	inactive	118	–	100	< 3.30
O=C(O)c1ccc2c(c1)ncn2Cc1ccccc1C(F)(F)F	inactive	100	< 3.00	100	3.53	3.84	inactive	inactive	100	inactive	100	4.19
Cc1cccc(Cn2cnc3cc(C(=O)O)ccc32)c1	inactive	100	3.43	100	3.87	3.65	inactive	inactive	100	inactive	100	4.02
